# Cneo AK release: Cryptococcus neoformans lysis via adenylate kinase release | C. neoformans lysis, adenylate kinase release luminescence, 4 h; normalised: neutral wells 0, clomiphene wells 100 | lysis activity, % at 15 µM | hit rate 0.2% among 360,000;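 active = mean lysis activity across replicates of at least 80%, whatever share of replicates individually reach that level; inactive = mean lysis activity below 80%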
#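 read-out = cell lysis signal | test system = log-phase Cryptococcus neoformans yeast cells | input = cells at 5 × 10^6 per mL | medium = fresh YPD growth medium | signal = luminescent adenylate kinase detection reagent | timing = 4 h at 37 °C static, read 1 h later | dosing = single dose | controls = Clomiphene as positive lysis control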
# PglD DTNB: blocks C. jejuni PglD acetyltransferase activity. purified PglD enzyme, DTNB colorimetric CoA detection. AID 602405. hit rate 0.098% among 360,000. inhibition, % at 12.5 µM; in the data active = inhibition above about 16%, passing the limit was not always enough; inconclusive = no clear call, values can overlap the other calls
# RAD54 branch: RAD54 (human) branch migration inhibition. Q92698. RAD54 Holliday junction branch migration, FAM/BHQ fluorescence. inhibition, % at 10.4 µM. hit rate 0.14% among 360,000. AID 602329;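 active = mean normalized replicate activity at least 40 and at least half of replicates scoring 40 or more; inconclusive = only one of the two criteria met; inactive = mean below 40 and under half of replicates reaching 40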;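 also: 0% = median of neutral control wells and 100% = median of positive control wells; inhibitors cause a drop in the FAM fluorescence signal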
# Target sequence (Q92698 whole entry, looked up): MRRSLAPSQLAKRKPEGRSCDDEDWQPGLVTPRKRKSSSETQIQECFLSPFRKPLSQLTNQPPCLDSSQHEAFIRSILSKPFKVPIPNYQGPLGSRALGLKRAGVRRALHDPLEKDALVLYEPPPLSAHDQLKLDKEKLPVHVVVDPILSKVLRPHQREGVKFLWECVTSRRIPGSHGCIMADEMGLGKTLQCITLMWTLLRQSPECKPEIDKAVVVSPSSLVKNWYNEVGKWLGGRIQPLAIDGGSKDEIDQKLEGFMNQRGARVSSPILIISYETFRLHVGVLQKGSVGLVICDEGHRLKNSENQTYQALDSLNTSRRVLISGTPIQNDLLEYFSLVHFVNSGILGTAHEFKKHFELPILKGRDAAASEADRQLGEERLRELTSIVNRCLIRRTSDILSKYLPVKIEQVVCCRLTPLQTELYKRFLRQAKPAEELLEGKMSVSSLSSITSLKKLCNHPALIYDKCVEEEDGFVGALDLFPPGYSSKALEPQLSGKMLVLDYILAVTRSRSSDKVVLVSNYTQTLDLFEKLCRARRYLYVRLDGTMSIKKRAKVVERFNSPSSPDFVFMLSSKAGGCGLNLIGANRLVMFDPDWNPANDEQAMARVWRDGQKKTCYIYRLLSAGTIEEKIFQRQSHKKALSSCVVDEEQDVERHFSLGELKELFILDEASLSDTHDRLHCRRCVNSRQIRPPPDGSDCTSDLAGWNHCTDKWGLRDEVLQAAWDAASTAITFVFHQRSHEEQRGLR
# RAD52 anneal inh: blocks human RAD52 DNA annealing; P43351; recombinant RAD52 DNA annealing, FRET fluorescence; inhibition, % at 18.7 µM; hit rate 0.46% among 360,000; AID 651710;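 active = every replicate showing at least 50% inhibition; inconclusive = mean inhibition at least 50% but not in every replicate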
# rRNA inh HTS: inhibitors of bacterial rRNA selective over humanized ribosomes. E. coli WT GFP vs humanized-ribosome RFP mutants, fluorescence, 24 h; stronger effect = lower value; DMSO median 0, no signal -100. AID 720706. GFP signal change (wild-type ribosome), % (test concentration not listed). hit rate 1.6% among 350,000;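 active = significant combined selectivity score with lowered wild-type GFP, culture density cut under 30%, mutant RFP and density less affected; inactive = any of these conditions unmet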
# AID977621: growth inhibition of wild-type GFP E. coli, dose response, H69 mutant RFP, cherry-pick; shares compounds with rRNA inh HTS; AID 977621; 1,900 tested, under 10 active; E. coli wild-type GFP strain growth, fluorescence, 24 h; activity change, negative = inhibition at 50 µM;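 active = Wild-type ribosome reporter drop at least double the humanized mutant ribosome reporter drop, growth loss under a set limit; inconclusive = no clear call, values can overlap the other calls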;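 also: wild-type GFP and H69 mutant RFP strains grown together 50/50 in each well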
# AID977628: growth of wild-type and h24-humanized E. coli strains – h24 mutant RFP vs wild-type GFP, cherry-pick, dose response. shares compounds with rRNA inh HTS. E. coli WT GFP strain growth, fluorescence, 24 h. activity change, negative = inhibition at 50 µM. 1,900 tested, under 10 active. AID 977628;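 active = compound lowering the normal-ribosome reporter at least twice as much as the humanized-ribosome reporter, growth loss under a set limit; inconclusive = no clear call, values can overlap the other calls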;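 also: wild-type GFP and h24 humanized RFP strains co-cultured 1 to 1 per well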
# * = called active by the depositor; ? = inconclusive; · = not tested or not shown; ! = not confirmed by another sample. Shown are actives, neighbours in structure and some others; about 1.9% of the full set was active somewhere.
SMILES,Cneo AK release,PglD DTNB,RAD54 branch,RAD52 anneal inh,rRNA inh HTS,AID977621,AID977628
C[C@H]1CN([C@@H](C)CO)C(=O)c2cc(C3=CCCC3)cnc2O[C@@H]1CN(C)Cc1cccc(F)c1,47,-1,-9,20,-6,·,·
CCCOC(=O)c1ccc(NC(=O)c2nc3nc(C)cc(C)n3n2)cc1,-2,5,3,5,-23*,1.3,-7.8
CCN(CC)S(=O)(=O)c1ccc(N2CCCC2)c(NC(=O)c2ccccc2OC)c1,0,1,7,-9,-21*,-16,-9.8
CCn1c2ccc(C)cc2c2nnc(SCCN3CCOCC3)nc21,·,·,·,-16,-13,·,·
NC(=O)C1CCN(c2nc(-c3cccc(N)c3)cs2)CC1,1,-1,4,·,·,·,·
CCC(=O)N1[C@@H]2Cn3c(cccc3=O)[C@H]1[C@@H](C(=O)NC1Cc3ccccc3C1)[C@@H]2CO,·,·,·,-4,3,·,·
COc1ccc(CSc2nc3ccccc3c(=O)n2CCCN2CCOCC2)cc1F,1,0,1,-28,-28*,-4.5,-18
COc1ccc2c3c(n(C)c2c1)[C@@H](CO)N(Cc1ccncc1)CC31CCN(C(=O)C2CCC2)CC1,·,·,·,-157,5,·,·
COc1ccc2c3c([nH]c2c1)[C@@H](CO)N(S(C)(=O)=O)CC31CN(C(=O)c2cccnc2)C1,·,·,·,3,0,·,·
Fc1ccc(-c2nc3ccc(Cl)cn3c2Cc2cccc(Cl)c2)cc1,2,2,0,-121,-21*,8.2,-17
C[C@H]1CN(C)C(=O)c2cccc(N)c2O[C@@H]1CN(C)C(=O)OC(C)(C)C,·,·,·,·,-1,·,·
C/C(=N\NC(=O)COc1ccccc1-c1ccccc1)c1ccc(O)cc1O,·,·,·,-16,-25,·,·
Cn1ccc2cc(-c3ccc4ncnc(NCc5cccs5)c4c3)ccc21,2,2,-11,-26,-24*,?,-11
CCOc1ccc2oc(-c3ccccc3)c(C(=O)O)c2c1,0,7,8,·,·,·,·
NC(=O)c1ccccc1OCCOc1ccc(Br)cc1,0,·,-6,-12,-26*,7.6,-1.7
CCCC#Cc1ccc2c(c1)O[C@H](CN(C)C(=O)NC(C)C)[C@H](C)CN([C@@H](C)CO)S2(=O)=O,5,1,2,1,-5,·,·
S=c1nc(-c2cccc(Br)c2)[nH][nH]1,2,-1,3,4,-20*,-7.4,-8.2
Cn1c(C(=O)NC2CC2)cc2c(=O)n(C)c3ccccc3c21,11,2,17,13,0,·,·
CCCC(=O)Nc1ccc2c(c1)C(=O)N(C)[C@@H]1CC[C@H](CC(=O)NCCc3ccccc3)O[C@H]1CO2,-2,0,3,-8,0,·,·
O=C(Nc1ccc(Cl)cc1)N1C[C@H]2[C@@H](c3ccccc31)[C@@H](CO)N2C(=O)c1ccccn1,-4,-3,15,-8,-23*,-6.3,·
COc1ccc2c3c(n(C)c2c1)[C@@H](CO)N(C(=O)CC1CC1)CC31CCN(C(=O)C2CCCC2)CC1,·,·,·,1,-1,·,·
O=C(COC(=O)c1ccc([N+](=O)[O-])s1)NCCc1ccccc1,0,4,3,-9,-10,·,·
COC[C@@]12C[C@H]3C(=O)N(Cc4ccccc4)C(=O)[C@H]3[C@@H](CO1)/C2=C\c1ccccc1,-1,·,·,1,·,·,·
CNC(=O)C[C@H]1CC[C@@H]2[C@@H](COc3ccc(NC(=O)Nc4ccc(F)c(F)c4)cc3C(=O)N2C)O1,-6,-4,-9,10,-20*,·,?
CCOc1ccc(OCc2ccc(C(=O)N3CCCC3)o2)cc1,2,2,-14,-2,-17*,-7.6,-11
SMILES,Cneo AK release,PglD DTNB,RAD54 branch,RAD52 anneal inh,rRNA inh HTS,AID977621,AID977628
O=c1[nH]c2cc([N+](=O)[O-])ccc2c2ccccc12,·,·,·,-17,-13*,-2,?
COCC#Cc1ccc2c(c1)O[C@@H](CN(C)Cc1ccncc1)[C@@H](C)CN([C@@H](C)CO)S2(=O)=O,3,0,-4,4,-6,·,·
O=C(Nc1cccc(Cl)c1)N1C[C@@H]2[C@H](c3ccccc31)[C@@H](CO)N2CC1CCCCC1,-3,1,5,·,-56*,?,·
C[C@H](CO)N1C[C@H](C)[C@H](CN(C)C(=O)Nc2cccc3ccccc23)OCCCC[C@H](C)Oc2ccc(NC(=O)Nc3cccc4ccccc34)cc2C1=O,-3,0,5,8,7,·,·
Cc1ccc(NC(=O)c2ccc3ncsc3c2)cc1S(=O)(=O)N(C)C,·,·,·,-38,-23*,-4.7,·
O=C(C[C@H]1CC[C@@H]2NC[C@@H](O)COC[C@H]2O1)Nc1nccs1,1,-2,2,-7,·,·,·
CS(=O)(=O)N1CCc2cc(C(=O)N3CCN(c4ccccc4)CC3)ccc21,0,4,4,-5,2,·,·
CC(C)(C)c1ccc(CC(=O)N2CCC2(C)C(=O)NS(=O)(=O)c2cccc(C#N)c2)cc1 (stereo not given),7,-2,-5,-10,4,·,·
COC(=O)c1ccsc1NC(=O)c1cccc(OC)c1,·,·,·,-25,-27*,4.4,-4.4
COc1ccc2c(c1)-c1nc(N)sc1CC2,·,·,·,-6,-22*,-0.82,2
CCOc1ccc(N2C(=O)C(CC(=O)Nc3ccc(F)cc3)N(Cc3ccccn3)C2=S)cc1 (stereo not given),·,·,·,-6,2,·,·
CS(=O)(=O)N1CCCCN2[C@@H](CO)[C@H](c3ccc(C#Cc4ccccn4)cc3)[C@@H]2C1,-2,4,-9,-40,5,·,·
CO[C@H]1CN(C)C(=O)c2ccc(NC(=O)NC(C)C)cc2OC[C@@H](C)N(Cc2ccc(-c3ccccn3)cc2)C[C@H]1C,-1,-4,-12,-9,2,·,·
Cc1ccc(C(=O)C2Oc3ccccc3C3CC(c4ccc(C)cc4)=NN23)cc1 (stereo not given),1,-3,0,-26,-17*,4,0.038
CCOC(=O)C1(Cc2cccc(OC)c2)CCN(Cc2ccccc2)CC1,2,2,3,-11,-9,·,·
C[C@@H]1CN([C@H](C)CO)C(=O)CCCn2nncc2CO[C@@H]1CN(C)C(=O)Nc1ccc(C(F)(F)F)cc1,0,5,5,-1,-18*,-15,?
CCOC(=O)c1cc2nc(-c3ccccc3)cc(C)n2n1,3,1,-1,-13,-29*,-19,?
O=[N+]([O-])c1ccc(Cl)cc1NCc1cccnc1,·,·,·,-4,-21*,-11,?
Cc1cccc(-c2noc(-c3ccccc3C(=O)NCc3ccco3)n2)c1,-4,-13,-4,-21,-33*,-17,-14
COc1ccc(OC)c(NC(=O)COC(=O)CCNc2ccccc2OC)c1,-1,-3,-2,-20,-20*,5.9,-1.8
